Screening data: PubChem BioAssay, Columbia University Molecular Screening Center
Insulin prom act: TRM-6 insulin promoter activation; AID 1296; activation, % at 2 µM; TRM-6 cells (human fetal islet line), insulin promoter eGFP reporter, imaging; plate-scaled: unstimulated 0, stimulated control 100; 130,000 tested, 0.81% active;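 active = activation at 2 µM above a set limit, confirmed on inspection of the cell images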;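 also: share of cells whose green reporter signal exceeds an intensity cutoff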
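test system = TRM-6 insulin promoter–eGFP reporter cells | benchmarks = stimulated versus unstimulated wells as plate controls | read-out basis = percent cells above green-intensity threshold, converted to percent activation versus plate controls | detection = fixed-cell fluorescence microscopy, eGFP plus Hoechst | incubation = tamoxifen pre-incubation 15 h overnight, then compound exposure 48 h at 37 °C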
* marks the source's active call; other numbers are inactive results; [ ] = remark or other dose. This is one part of a sample in which hits are shown more often than they occur.

SMILES	Insulin prom act
CCc1cc2cc(C)cc(C)c2nc1SCC(=O)Nc1cc(C)on1	118
CCCCC(CC(O)COCCC)C(=O)NN (centres undefined)	-8
CCOC(=O)C1CCN(S(=O)(=O)c2ccc(C)c(C)c2)CC1	206*
CC(=O)Nc1ccc(NC(=O)C(C)O/N=C/c2cccc([N+](=O)[O-])c2)cc1 (centres undefined)	-8
OC1CCCN(CC(O)c2ccccc2)C1 (centres undefined)	0
Cc1cc(C(F)(F)F)nc(SCC(=O)Nc2ccccc2)n1	376
Nc1c(C(=O)Nc2nccs2)sc2nc(-c3cccs3)cc(C(F)(F)F)c12	182*[may fluoresce]
Clc1ccc(-c2nc(Cc3ccccc3)no2)cc1	84*
Clc1ccc(Cc2ccc(SCc3ccccc3)nn2)c(Cl)c1	-3
O=C(CCc1c[nH]c2ccccc12)NCC(=O)Nc1ccc(F)c(F)c1F	-8
CC(C)[C@H](NC(=O)c1ccccc1)C(=O)OCC(=O)NCc1ccc(F)cc1	5
COc1ccc(-c2nnc(SCCC(=O)O)n2-c2ccccc2)cc1	486*
O=C(c1ccc(N2C(=O)C3C4c5ccccc5C(c5ccccc54)C3C2=O)cc1)N1CCOCC1 (centres undefined)	3
COc1cc(C2CC(=O)Nc3c2c(=O)nc2c(C)cccn32)cc(OC)c1OC (centres undefined)	0
CCN1/C(=C\c2ccc3cc(C)ccc3[n+]2CC)Sc2cc(C)c(C)cc21	413*
Fc1cccc(-c2cc3nc4c(c(N5CCC6(CC5)OCCO6)n3n2)CCCC4)c1	-4
O=C(c1ccco1)N1CCN(C(c2ccc(F)cc2)c2nnnn2Cc2cccs2)CC1 (centres undefined)	-10
Cc1c(NC(=O)CN2CCCc3ccccc32)c(=O)n(-c2ccccc2)n1C	0
CN1C2C=C3C(C#N)=C(N)C(C#N)(C#N)C(c4ccc(Br)cc4)C3C1CC2 (centres undefined)	281
O=C(CSc1ccccn1)C12CC3CC(CC(C3)C1)C2	6
COc1ccc2c(COC(=O)CNC(=O)C34CC5CC(CC(C5)C3)C4)cc(=O)oc2c1	3
Cc1cc(C)cc(N(CC(=O)N2CCOCC2)S(=O)(=O)c2ccccc2)c1	72
O=C(c1ccccc1)c1nc2ccccc2n(CCCn2c(=O)c(C(=O)c3ccccc3)nc3ccccc32)c1=O	-8
O=C1c2ccccc2C(=O)N1CC(O)CNc1ccc(Br)cc1 (centres undefined)	-72
COc1cccc(CC(Cc2nc3ccccc3[nH]2)c2nc3ccccc3[nH]2)c1 (centres undefined)	179
SMILES	Insulin prom act
Cc1cccc(NC2=C(NCCO)C(=O)c3ccccc3C2=O)c1	-60
CCc1nnc(NC(=O)/C=C/c2ccco2)s1	-6
COCCNC(=O)COc1ccc(Br)cc1Cl	-7
CC(=O)NN1C(=O)c2ccc(Oc3cccc([N+](=O)[O-])c3)cc2C1=O	2
Cc1ccc(NC(=O)CCn2nc([N+](=O)[O-])cc2C)nc1	0
COc1ccc(C2(C(=O)NCc3ccco3)CCCC2)cc1OC	-3
COc1ccc(CCn2c(N3CCOCC3)nc3c2c(=O)[nH]c(=O)n3C)cc1	100*
COc1ccc(N2CCN(Cc3nc4ccccc4c(=O)[nH]3)CC2)cc1	579*
Cc1ccc(NC(=S)NCc2cccs2)c(C)c1	0
CCN1/C(=C/c2ccc3cccc(C)c3[n+]2CC)Sc2ccccc21	233*
CC(C)CC(=O)Nc1ccccc1-c1nnn(CC(=O)N2CCc3ccccc3C2)n1	3
CNc1nc(C(=O)O)nc(N2CCOCC2)n1	272
COc1ccc(N/C=C\C(=O)c2ccc3c(c2)OCO3)cc1	6
O=C(Nc1cccc2c1CCCC2)c1cc([N+](=O)[O-])cc([N+](=O)[O-])c1	-7
COc1ccc(F)cc1S(=O)(=O)N1CCCC(C)C1 (centres undefined)	-9
Cc1cc(NC(=O)CSc2nc3c([nH]c4ccccc43)c(=O)n2-c2cccc(C(F)(F)F)c2)no1	-5
COc1ccc(/C=C(/NC(=O)c2ccco2)C(=O)N2CCCC2=O)cc1	-10
CCOC(=O)c1nn(-c2ccc(Cl)cc2)c2nnc(Cc3ccccc3)c(=O)n12	-3
CN(C)S(=O)(=O)c1cccc(NC(=O)Cc2ccc(Cl)cc2)c1	9
CCn1c(=O)c2ccccc2n2c(SCC(=O)NCc3cccs3)nnc12	136*
O=C(COC(=O)c1cccc(C(=O)OCC(=O)NCc2ccc(F)cc2)n1)NCc1ccc(F)cc1	113
CC(=O)NC(CCS(C)(=O)=O)C(=O)Nc1nc(C)cs1 (centres undefined)	750*
